Results on eight compounds are retold here after ChEMBL document CHEMBL3414523, “FimH antagonists: bioisosteres to improve the in vitro and in vivo PK/PD profile” (J Med Chem, 2015).

Converted amounts (≈) assume the structure as drawn.

A short description of data set [1]: Apparent permeability across apical to basolateral side in human Caco2 cells by LC/MS analysis. As to conditions: Caco-2. For orientation: Caco-2 monolayers are a common model of the intestinal barrier.
Data set [2] in a line: Kinetic solubility of the compound at 0.1 to 0.5 mM at pH 7.6 after 15 hrs by UV/Vis spectrophotometry. Format: physicochemical. As to conditions: buffer, read-out: Kinetic_solubility.
A short description of data set [3]: Displacement of fluorescently labeled 3'-chloro-N-(2-(3-(3',6'-dihydroxy-3-oxo-3H-spiro[isobenzofuran-1,9'-xanthene]-5-yl)thioureido)ethyl)-4'-((2R,3S,4S,5S,6R)-3,4,5-trihydroxy-6-(hydroxymethyl)tetrahydro-2H-pyran-2-yloxy)biphenyl-4-carboxamide from Escherichia coli recombinant 6-His-tagged FimH CRD expressed in Escherichia coli HM125 after 24 hrs by fluorescence polarization assay. In outline: (§1)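 Competitive fluorescence polarization with His6-tagged FimH CRD (thrombin cleavage site) and fixed fluorescent reporter ligand, 24 h incubation to reach equilibrium; polarized excitation 485 nm, emission 528 nm on a plate reader. IC50 from four-parameter nonlinear least-squares fit, converted to KD by a modified Cheng–Prusoff equation accounting for ligand depletion.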
For orientation: Polarisation of emitted light reports the rotation of a fluorescent probe.

Data set [4] is described as follows: Plasma protein binding in human by equilibrium dialysis method. Format: ADME, cell-free. As to conditions: read-out: PPB (converted). (In equilibrium dialysis only unbound substance equilibrates across the membrane.)
Data set [5] can be described thus: Half life in rat liver microsomes at 2 uM after 10 mins by LC/MS/MS analysis.
Data set [6] can be described thus: Apparent permeability across basolateral to apical side in human Caco2 cells by LC/MS analysis. As to conditions: Caco-2.
Data set [7] is described as follows: Displacement of n-heptyl 2-deoxy-alpha-D-mannopyranoside from Escherichia coli recombinant 6-His-tagged FimH CRD expressed in Escherichia coli HM125 after 20 mins by isothermal titration calorimetry.
Data set [8] can be described thus: physchem. To be noted: octanol/water, pH 7.4.
The nature of data set [9]: Binding affinity to Escherichia coli recombinant 6-His-tagged FimH CRD expressed in Escherichia coli HM125 by isothermal titration calorimetry.
Data set [10] in a line: Lipophilicity, log P of the compound. The data set is classed as physicochemical. To be noted: octanol/water.
A short description of data set [11]: physchem. As to conditions: buffer, pH 7.4.
A short description of data set [12]: Kinetic solubility of the compound at 0.1 to 0.5 mM at pH 3 to 7.4 after 15 hrs by UV/Vis spectrophotometry. The data set is classed as physicochemical. As to conditions: buffer, read-out: Kinetic_solubility.
Data set [13] can be described thus: Kinetic solubility of the compound at 0.1 to 0.5 mM at pH 6.51 after 15 hrs by UV/Vis spectrophotometry. The data set is classed as physicochemical. As to conditions: buffer, read-out: Kinetic_solubility.
Data set [14] can be described thus: Half life in rat liver microsomes at 2 uM after 10 mins by LC/MS/MS analysis in presence of NADPH. Format: ADME.
The nature of data set [15]: AUC (0 to infinity) in C3H/HeN mouse at 50 mg/kg, iv. More on the design: time infinity, dose 50 mg/kg, route intravenous. The data set is classed as ADME, organism-based. As to conditions: plasma.
Data set [16] relates to Mus musculus. In words: Volume of distribution in C3H/HeN mouse at 50 mg/kg, iv. Format: ADME, organism-based. More on the design: dose 50 mg/kg, route intravenous. As to conditions: in vivo.
Data set [17] concerns Mus musculus. In words: Half life in C3H/HeN mouse at 50 mg/kg, iv. The data set is classed as ADME, organism-based. To be noted: in vivo. More on the design: dose 50 mg/kg, route intravenous.
A short description of data set [18]: Initial plasma concentration in C3H/HeN mouse at 50 mg/kg, iv. Also on record: dose 50 mg/kg, route intravenous. The data set is classed as ADME, organism-based.
For data set [19], the system named is Mus musculus. In words: Total clearance in C3H/HeN mouse at 50 mg/kg, iv. The data set is classed as ADME, organism-based. Also on record: dose 50 mg/kg, route intravenous. To be noted: in vivo.
A short description of data set [20]: Cmax in urine of C3H/HeN mouse at 50 mg/kg, iv. More on the design: dose 50 mg/kg, route intravenous. Format: ADME, organism-based.
Data set [21] in a line: Effective permeability coefficient, log Pe after 16 hrs by PAMPA. The data set is classed as ADME.
A short description of data set [22]: Kinetic solubility of the compound at 0.1 to 0.5 mM at pH 6.61 after 15 hrs by UV/Vis spectrophotometry. The data set is classed as physicochemical. As to conditions: buffer, read-out: Kinetic_solubility.
The nature of data set [23]: Binding affinity to Escherichia coli recombinant 6-His-tagged FimH CRD expressed in Escherichia coli HM125 after 24 hrs by competitive fluorescence polarization assay. Put shortly: as §1
Data set [24] is described as follows: Dissociation constant, pKa of the compound by NMR spectroscopy. Format: physicochemical.
Data set [25] in a line: physchem. As to conditions: buffer, pH 3.

Take `N#Cc1ccc(-c2ccc(O[C@H]3O[C@H](CO)[C@@H](O)[C@H](O)[C@@H]3O)cc2)cc1`: the Papp A→B – broadly, the apparent permeability from the apical to the basolateral side of a cell layer – in data set [1] turned out to be 2 ×10⁻⁶ cm/s. The solubility kinetic at 15 h in data set [2] was 186 µg/mL (≈ 520 µM). Further, the values for the dissociation constant (Kd) in [3] and in data set [7] were 0.002 µM and 0.0028 µM, respectively. In addition, in data set [4], the fraction unbound is 0.01. The half-life (usually the time in which the quantity being followed falls by half) at 10 min, 2 µM in data set [5] (liver microsomes) is more than 60 min. The Papp B→A (as a rule, the apparent permeability from the basolateral to the apical side of a cell layer) in data set [6] is 13.2 ×10⁻⁶ cm/s. Also, the pH-dependent lipophilicity (logD) (commonly lipophilicity at a set pH, counting ionised and neutral species) at 2 h, 1 µM in “physchem [8]” is 1.4.

In the case of `OC[C@H]1O[C@H](Oc2ccc(-c3ccccc3)cc2)[C@@H](O)[C@@H](O)[C@@H]1O`, the Papp A→B in data set [1] is 10 ×10⁻⁶ cm/s. The Kd (usually the equilibrium constant for the complex coming apart) in [3] was determined as 0.0151 µM; in data set [9] it was 0.0177 µM. In addition, the fraction unbound in [4] is 0.07. The basolateral-to-apical permeability (Papp B→A) in data set [6] worked out at 19 ×10⁻⁶ cm/s. The logP (as a rule, a log measure of how a compound divides between an organic and an aqueous phase) in [10] was determined as 2.1. Besides, in the data set “physchem [11]”, the solubility kinetic at 15 h, 500 µM came out at 21 µg/mL (≈ 63.2 µM). For the same compound, the logD at 2 h, 1 µM in the data set “physchem [8]” was 2.1.

Turning to `CCCCCCCO[C@H]1O[C@H](CO)[C@@H](O)[C@H](O)[C@@H]1O`, the Papp A→B in data set [1] is 7 ×10⁻⁶ cm/s. For the same compound, the Kd in data set [3] is 0.0283 µM; in data set [9], 0.0289 µM. This compound also displayed a half-life at 10 min, 2 µM in data set [5] (microsomes) of 13 min. Moreover, in data set [6], the Papp B→A is 9.4 ×10⁻⁶ cm/s. Further, in [12], the solubility kinetic at 15 h is more than 3000 µg/mL.

On to `COC(=O)c1ccc(-c2ccc(O[C@H]3O[C@H](CO)[C@@H](O)[C@H](O)[C@@H]3O)cc2)cc1`, for which the apparent permeability from apical to basolateral (Papp A→B) in [1] is 4.23 ×10⁻⁶ cm/s. Moreover, the Kd in data set [3] amounted to 0.0036 µM. In data set [13], the solubility kinetic at 15 h was found to be 33.8 µg/mL (≈ 86.6 µM). Also, the half-life at 2 µM in data set [14] stood at 1 min. In addition, the log distribution coefficient (logD) at 2 h, 1 µM in “physchem [8]” was determined as 2.14.

Turning to `O=C(O)c1ccc(-c2ccc(O[C@H]3O[C@H](CO)[C@@H](O)[C@H](O)[C@@H]3O)cc2)cc1`, the results for the dissociation constant (Kd) in data set [3] and in [9] were 0.0179 µM and 0.015 µM, respectively. Also, the half-life at 10 min, 2 µM in data set [5] (liver microsomes) was more than 60 min. The area under the curve AUC(0-inf) (usually total exposure, with the tail of the curve extrapolated) in data set [15] is 23500 ng·h/mL. Further, the Vz – broadly, a proportionality between amount in the body and measured concentration, not a real space – in the data set on Mus musculus [16] was 25.2 mL. Also, the t1/2 in the data set on Mus musculus [17] turned out to be 19.8 min. The compound further displayed a C0 in [18] of 40 µg/mL. The same compound registered a CL with Mus musculus [19] of 53.1 mL/h. In data set [20], the concentration peaked (Cmax) at 300 µg/mL. In data set [21], the “log Pe” value is reported as “impermeable”. Further, in data set [22], the solubility kinetic at 15 h is more than 3000 µg/mL. In “physchem [8]”, this compound returned a logD at 2 h, 1 µM of less than -1.5.

For the compound `O=C(NCCNC(=S)Nc1ccc2c(c1)C(=O)OC21c2ccc(O)cc2Oc2cc(O)ccc21)c1ccc(-c2ccc(O[C@H]3O[C@H](CO)[C@@H](O)[C@H](O)[C@@H]3O)c(Cl)c2)cc1`, in [23], the Kd came out at 0.0017 µM.

Take `OC[C@H]1O[C@H](Oc2ccc(-c3ccc(-c4nnn[nH]4)cc3)cc2)[C@@H](O)[C@@H](O)[C@@H]1O`: in data set [24], the pKa (as a rule, the pH at which an ionisable group is half protonated) turned out to be 3.7. The Kd in data set [3] is 0.0057 µM.

Regarding `N#CNC(=O)c1ccc(-c2ccc(O[C@H]3O[C@H](CO)[C@@H](O)[C@H](O)[C@@H]3O)cc2)cc1`, the Papp A→B in data set [1] turned out to be 0.22 ×10⁻⁶ cm/s. The solubility kinetic at 15 h, 500 µM in “physchem [25]” and in the data set “physchem [11]” was more than 150 µg/mL throughout. In data set [24], this compound registered a pKa of 2.5. In addition, in data set [3], the dissociation constant Kd worked out at 0.0084 µM. Further, the Papp B→A in data set [6] was determined as 0.29 ×10⁻⁶ cm/s. Also, the logD at 2 h, 1 µM in the data set “physchem [8]” was -1.1.
